Converted amounts (≈) assume the structure as drawn.
Key:
[1] = Inhibition of EthR in Mycobacterium tuberculosis H37Rv expressing GFP infected in mouse RAW264.7 cells assessed as concentration required to ethionamide-induced 50% inhibition of bacterial growth after 5 days by microscopic analysis; format: cell-based; settings: RAW264.7, 120 h
Summary of the method: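 Raw264.7 macrophages infected with M. tuberculosis H37Rv-GFP (MOI 1:1, 2 h, 37 °C, shaking); extracellular bacilli killed with amikacin 20 μM for 1 h. Cells added to wells holding ethionamide fixed at 0.1 μg/mL plus ten 2-fold dilutions of compound. Incubated 5 days at 37 °C, 5% CO2. Macrophages stained with SYTO 60, then imaged by automated confocal microscopy. Read-out is % infected cells. EC50 is the mean of two experiments.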

RAW264.7 [2] = test: Inhibition of EthR in Mycobacterium tuberculosis H37Rv expressing GFP infected in mouse RAW264.7 cells assessed as potentiation of ethionamide-induced inhibition of intracellular bacterial growth after 5 days by microscopic analysis; format: cell-based
[3] = molecular target: HTH-type transcriptional regulator EthR (Mycobacterium tuberculosis, UniProt P9WMC1); test: Inhibition of Mycobacterium tuberculosis EthR interaction to ethA promoter after 5 mins by surface plasmon resonance assay
HTH-type transcriptional regulator EthR, sequence (P9WMC1 whole entry): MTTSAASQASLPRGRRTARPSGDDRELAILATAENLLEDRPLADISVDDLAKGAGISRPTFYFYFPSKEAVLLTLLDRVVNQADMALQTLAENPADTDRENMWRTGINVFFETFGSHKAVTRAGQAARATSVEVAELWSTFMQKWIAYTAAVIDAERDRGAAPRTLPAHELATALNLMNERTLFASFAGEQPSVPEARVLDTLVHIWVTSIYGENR

[4] = Solubility of the compound at pH 7.4 after 24 hrs; format: physicochemical; settings: buffer
Summary of the method: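 A 10 mM DMSO solution was diluted into PBS pH 7.4 or methanol and shaken gently 24 h at room temperature. It was then centrifuged and passed through a 0.45 μm filter. Filtrate was diluted in methanol and read by LC-MS-MS. Solubility was taken from the PBS/methanol mass-signal area ratio.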

RAW264.7 [5] = test: Cytotoxicity against mouse RAW264.7 cells at > 30 uM; format: cell-based
[6] = (§1) Intrinsic clearance in CD1 mouse liver microsomes by LC-MS-MS analysis; format: ADME, Microsome; settings: CD1, mouse, liver microsomes
Summary of the method: (§2)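 Male CD-1 mouse liver microsomes (0.6 mg protein/mL), compound 1 μM with 1% methanol vehicle, 5 mM MgCl2, 1 mM NADP, 5 mM glucose-6-phosphate, 0.4 U/mL G6PDH, 50 mM potassium phosphate pH 7.4, 37 °C, duplicates.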

[7] = Half life in CD1 mouse liver microsomes by LC-MS-MS analysis; format: ADME, Microsome; summary of the method: as §2
Liver = test: as §1; format: ADME, Microsome; settings: mouse, microsomes; summary of the method: as §2

SMILES	EC50 [1]	fold change (FC) (RAW264.7 [2])	other results
O=C(Cc1ccncc1)N1CCC(c2nc(-c3cccs3)no2)CC1	> 5 µM	10	
O=S(=O)(CCC(F)(F)F)N1CCC(c2nc(-c3cccs3)no2)CC1	> 5 µM		
O=C(CCC(F)(F)F)N1CCC[C@@H](c2nc(-c3cccs3)no2)C1	> 5 µM		
O=C(CC1CC1)N1CCC(c2nc(-c3cccs3)no2)CC1	0.2 µM		IC50 [3]: 1.1 µM; solubility at 24 h [4]: 64 µg/mL (≈ 202 µM); Activity (RAW264.7 [5]): Non-toxic
O=C(Cc1cccc(Cl)c1)N1CCC(c2nc(-c3cccs3)no2)CC1	> 5 µM	10	
O=C(Cc1cccnc1)N1CCC(c2nc(-c3cccs3)no2)CC1	> 5 µM	10	
N#CCC(=O)N1CCC(c2nc(-c3cccs3)no2)CC1	1.5 µM		microsomal CLint [6]: 11 µL/min/mg; solubility at 24 h [4]: 194 µg/mL (≈ 642 µM); half-life [7]: 91 min
Cc1ccccc1CC(=O)N1CCC(c2nc(-c3cccs3)no2)CC1	> 5 µM	10	
O=C(Cc1cccc(F)c1)N1CCC(c2nc(-c3cccs3)no2)CC1	> 5 µM	10	
O=C(c1ccccc1)N1CCC(c2nc(-c3cccs3)no2)CC1	> 5 µM	10	
CC(C)(C)CC(=O)N1CCC(c2nc(-c3cccs3)no2)CC1	> 5 µM		
O=C(Cc1ccccc1F)N1CCC(c2nc(-c3cccs3)no2)CC1	> 5 µM	10	
O=C(CCC(F)(F)F)N1CC[C@@H](c2nc(-c3cccs3)no2)C1	0.4 µM		solubility at 24 h [4]: 80 µg/mL (≈ 232 µM); Activity (RAW264.7 [5]): Non-toxic; half-life [7]: 298 min
COc1ccc(CC(=O)N2CCC(c3nc(-c4cccs4)no3)CC2)cc1	> 5 µM	10	
CC(C)NCC(O)COc1cccc2ccccc12 (stereo unspecified) [PROPRANOLOL]			half-life [7]: 13 min
O=C(Cc1cccc(C(F)(F)F)c1)N1CCC(c2nc(-c3cccs3)no2)CC1	> 5 µM	10	
CC(C)CCC(=O)N1CCC(c2nc(-c3cccs3)no2)CC1	0.1 µM		Activity (RAW264.7 [5]): Toxic
O=C(CCC(F)(F)F)N1CCC[C@H](c2nc(-c3cccs3)no2)C1	> 5 µM		
O=C(CCC(F)(C(F)(F)F)C(F)(F)F)N1CCC(c2nc(-c3cccs3)no2)CC1	> 5 µM		
CC1CCC(CC(=O)N2CCC(c3nc(-c4cccs4)no3)CC2)CC1 (stereo unspecified)	> 5 µM		

SMILES	EC50 [1]	fold change (FC) (RAW264.7 [2])	other results
O=C(CCc1cccs1)N1CCC(c2nc(-c3cccs3)no2)CC1	> 5 µM	10	
CC(C)CC(=O)N1CCC(c2nc(-c3cccs3)no2)CC1	2.5 µM		
CC(=O)N1CCC(c2nc(-c3cccs3)no2)CC1	> 5 µM		
O=C(Cc1ccc(Cl)cc1)N1CCC(c2nc(-c3cccs3)no2)CC1	2.2 µM	10	
COCC(=O)N1CCC(c2nc(-c3cccs3)no2)CC1	> 5 µM		
O=C(Cc1ccccc1C(F)(F)F)N1CCC(c2nc(-c3cccs3)no2)CC1	> 5 µM	10	
CC(CC(=O)N1CCC(c2nc(-c3cccs3)no2)CC1)C(F)(F)F (stereo unspecified)	> 5 µM		
CCC(=O)N1CCC(c2nc(-c3cccs3)no2)CC1	> 5 µM		
O=C(Cc1ccccc1)N1CCC(c2nc(-c3cccs3)no2)CC1	2.1 µM	10	IC50 [3]: 5.6 µM
O=C(CC1CCCC1)N1CCC(c2nc(-c3cccs3)no2)CC1	0.4 µM		Activity (RAW264.7 [5]): Toxic
O=C(O)CCC(=O)N1CCC(c2nc(-c3cccs3)no2)CC1	> 5 µM		
CC(C)CC(O)C(=O)N1CCC(c2nc(-c3cccs3)no2)CC1 (stereo unspecified)	> 5 µM		
CC(C)[C@H](N)C(=O)N1CCC(c2nc(-c3cccs3)no2)CC1	> 5 µM		
O=C(Cc1ccccc1Cl)N1CCC(c2nc(-c3cccs3)no2)CC1	> 5 µM	10	
O=C(Cc1ccccn1)N1CCC(c2nc(-c3cccs3)no2)CC1	> 5 µM	10	
O=C(CC(O)C(F)(F)F)N1CCC(c2nc(-c3cccs3)no2)CC1 (stereo unspecified)	> 5 µM		
[N-]=[N+]=NCC(=O)N1CCC(c2nc(-c3cccs3)no2)CC1	1.2 µM		
Cc1ccc(CC(=O)N2CCC(c3nc(-c4cccs4)no3)CC2)cc1	> 5 µM	10	
O=C(CC1CCCCC1)N1CCC(c2nc(-c3cccs3)no2)CC1	0.3 µM		Activity (RAW264.7 [5]): Toxic
COCCC(=O)N1CCC(c2nc(-c3cccs3)no2)CC1	> 5 µM		

SMILES	EC50 [1]	fold change (FC) (RAW264.7 [2])	other results
COc1cccc(CC(=O)N2CCC(c3nc(-c4cccs4)no3)CC2)c1	> 5 µM	10	
CCCCC(=O)N1CCC(c2nc(-c3cccs3)no2)CC1	1.1 µM		
O=C(CCC(F)(F)F)N1CCC(c2nc(-c3cccs3)no2)CC1	0.1 µM		CL (Liver): 213 µL/min/mg; Activity (RAW264.7 [5]): Non-toxic; half-life [7]: 5 min
CC(C)C[C@H](N)C(=O)N1CCC(c2nc(-c3cccs3)no2)CC1	> 5 µM		
CCCC(=O)N1CCC(c2nc(-c3cccs3)no2)CC1	2.1 µM		
CC(C)(C)CCC(=O)N1CCC(c2nc(-c3cccs3)no2)CC1	> 5 µM		
O=C(CCC1CCCCC1)N1CCC(c2nc(-c3cccs3)no2)CC1	1.8 µM		
O=C(Cc1ccc(C(F)(F)F)cc1)N1CCC(c2nc(-c3cccs3)no2)CC1	> 5 µM	10	
O=C(Cc1cccs1)N1CCC(c2nc(-c3cccs3)no2)CC1	0.1 µM		IC50 [3]: 0.5 µM; microsomal CLint [6]: 412 µL/min/mg; solubility at 24 h [4]: 22 µg/mL (≈ 61.2 µM); half-life [7]: 3 min
O=C(Cc1ncc[nH]1)N1CCC(c2nc(-c3cccs3)no2)CC1	> 5 µM	10	
O=C(CCC(F)(F)F)NCCCc1nc(-c2cccs2)no1	> 5 µM		
O=C(CCC(F)(F)F)N1CC[C@H](c2nc(-c3cccs3)no2)C1	1.6 µM		
Cc1cccc(CC(=O)N2CCC(c3nc(-c4cccs4)no3)CC2)c1	> 5 µM	10	
CC(CC(F)(F)F)C(=O)N1CCC(c2nc(-c3cccs3)no2)CC1 (stereo unspecified)	> 5 µM		
O=C(NCC(F)(F)F)N1CCC(c2nc(-c3cccs3)no2)CC1	> 5 µM		
O=C(Cc1ccc(F)cc1)N1CCC(c2nc(-c3cccs3)no2)CC1	0.8 µM	10	
COc1ccccc1CC(=O)N1CCC(c2nc(-c3cccs3)no2)CC1	> 5 µM	10	
O=C(CC(F)(F)F)N1CCC(c2nc(-c3cccs3)no2)CC1	1.3 µM		
O=C(CCC(F)(F)F)N1CC(c2nc(-c3cccs3)no2)C1	> 5 µM		

From ChEMBL document CHEMBL1773054, “Ethionamide boosters: synthesis, biological activity, and structure-activity relationships of a series of 1,2,4-oxadiazole EthR inhibitors” (J Med Chem, 2011)
